Legend:
[1] = target: C349A LIMK1-NanoLuc (Homo sapiens, UniProt P53667, C349A); assay: LIMK1 NanoBRET target engagement assay, C349A; type: cell-based; details: HEK293T cells, C349A-LIMK1 mutant, 3 h
How it was run: (§1)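 HEK293T cells in Opti-MEM without phenol red with 1% FBS (2x10^5 cells/mL) were transfected with WT or C349A LIMK1-NanoLuc plasmid (1 μg/mL) plus carrier DNA (9 μg/mL) for 20 h at 37 °C/5% CO2. K-10 tracer and test compound (diluted from 1000x DMSO stocks) were added for 3 h at 37 °C. Donor 450 nm and acceptor 610 nm were read after substrate/inhibitor (2 min, RT). Untransfected background was subtracted, mBU calculated, then normalized to DMSO. Triplicate wells.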

[2] = target: WT LIMK1-NanoLuc (Homo sapiens, UniProt P53667); assay: LIMK1 NanoBRET target engagement assay, WT; type: cell-based; details: HEK293T cells, 0.5 μM K-10 tracer, 3 h
How it was run: as §1

WT LIMK1-NanoLuc, sequence (P53667 whole entry): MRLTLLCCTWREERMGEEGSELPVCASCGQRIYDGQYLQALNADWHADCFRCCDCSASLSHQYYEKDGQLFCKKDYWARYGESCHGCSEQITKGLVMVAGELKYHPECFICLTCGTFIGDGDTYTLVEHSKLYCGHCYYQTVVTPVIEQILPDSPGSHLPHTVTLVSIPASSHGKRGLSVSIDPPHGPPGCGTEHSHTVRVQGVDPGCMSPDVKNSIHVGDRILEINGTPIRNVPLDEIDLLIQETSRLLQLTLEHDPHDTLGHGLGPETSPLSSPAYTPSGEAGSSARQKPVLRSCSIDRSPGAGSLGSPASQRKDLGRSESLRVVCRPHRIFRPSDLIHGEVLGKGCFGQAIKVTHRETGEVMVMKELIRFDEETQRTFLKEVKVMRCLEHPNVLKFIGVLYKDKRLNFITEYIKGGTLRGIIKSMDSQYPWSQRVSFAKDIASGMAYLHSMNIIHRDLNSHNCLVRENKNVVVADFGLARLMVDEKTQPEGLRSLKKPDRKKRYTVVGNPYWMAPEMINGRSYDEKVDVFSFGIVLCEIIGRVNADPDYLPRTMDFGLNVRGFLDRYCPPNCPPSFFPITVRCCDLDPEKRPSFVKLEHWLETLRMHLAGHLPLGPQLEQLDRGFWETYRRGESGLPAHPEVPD
C349A LIMK1-NanoLuc, sequence (P53667 whole entry C349A): as the sequence (P53667 whole entry) above, with C349A counted along it

- BRET signal (NanoBRET K-10 tracer) [1]: decreased NanoBRET signals
- BRET signal (NanoBRET K-10 tracer) [2]: decreased NanoBRET signals
Compound: COc1ccc(N(C(=O)Nc2c(C)cccc2C)c2cc(Nc3ccc(N4CCN(C)CC4)cc3)ncn2)c(OC)c1 [HG-9-91-01]

From article PMC11684312 (Nature chemistry, 2024)
